The term EC50 denotes the concentration needed to bring the measured effect to its halfway point. A low value points to greater potency. A word on the IC50: it is the point on the concentration scale where inhibition reaches its midpoint. Low values mean higher potency, high ones lower potency.

For data set [1], the system named is CEM-SS. Description: Concentration required to protect CEM-SS cells from HIV-1 mediated uM. Type of data set: functional, cell-based, Homo sapiens. Put shortly:
(§1)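 CEM-SS cells were infected with HIV-1 RF at MOI about 0.12 TCID50/cell for 4 h at 37 °C, then the virus supernatant was removed. Cells at 10^4/well were exposed to compound diluted from DMSO (maximum 100 µM) in triplicate wells. After 6 days at 37 °C, 5% CO2, viability was read with XTT. EC50 = concentration giving 50% protection from viral cytopathicity relative to infected controls.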

The subject of data set [2] is CEM-SS. The data set can be described thus: Antiviral activity against HIV-1 determined by concentration which resulted in cytotoxicity of 50% of CEM-SS cell population relative to drug-free controls. Type of data set: functional, cell-based. As to conditions: Homo sapiens; call rule not given here. Put shortly:
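Cytotoxicity in uninfected CEM-SS cells (RPMI 1640, 10% heat-inactivated FCS, 25 mM HEPES, antibiotics; 37 °C, 5% CO2). Compounds dissolved in DMSO, diluted in medium, top concentration 100 µM, duplicate wells per concentration. 10^4 cells/well, 6-day incubation, viability by XTT dye. IC50 = concentration reducing cell growth by 50% of uninfected controls.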

Data set [3] relates to CEM-SS. The data set can be described thus: Concentration required to protect CEM-SS cells from HIV-1 mediated cytopathicity by 50% relative to drug-free controls was determined. The format is functional, cell-based, Homo sapiens. Put shortly:
as §1

Data set [4] has as its target Human immunodeficiency virus type 1 reverse transcriptase (Human immunodeficiency virus 1, UniProt Q72547). Description: Inhibition of HIV-1 reverse transcriptase using a poly(rC):oligo(dG)12-18 template primer. Put shortly: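 HIV-1 reverse transcriptase inhibition was measured with a poly(rC):oligo(dG)12-18 template:primer system.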
A short description of data set [5]: Therapeutic Index (IC50/EC50). Put shortly:
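Ratio of cytotoxic IC50 in uninfected CEM-SS cells to antiviral EC50 in HIV-1 RF-infected CEM-SS cells, both from 6-day XTT viability readings. Not determined when no EC50 was available.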

As to `CCCc1cc(=O)oc2c1c1c(c3oc(C)c(C)c(=O)c32)C=CC(C)(C)O1`, in the data set with CEM-SS [1], the EC50 result was “Not Active”. Further, the IC50 in the data set with CEM-SS [2] was > 100 µM.
For the molecule `CCCc1cc(=O)oc2c3c(c4c(c12)OC(C)(C)C=C4)O[C@H](C)[C@@H](C)C3=O` (racemic), the EC50 in the data set on CEM-SS [3] (Homo sapiens, CEM-SS) came out at 1.2 µM; in data set [4] it was 40 µM. Inhibition with CEM-SS [2] was half-maximal at 19 µM (IC50). This molecule displayed a TI in data set [5] of 16 Ratio.
As to `CCCc1cc(=O)oc2c3c(c4c(c12)OC(C)(C)C=C4)O[C@H](C(C)C)[C@H](C)[C@@H]3O` (racemic), the EC50 entry in the data set with CEM-SS [1] was “Not Active”. Moreover, the midpoint of inhibition in the data set with CEM-SS [2], the IC50, lay at 6.9 µM.
Turning to `CCCc1cc(=O)oc2c3c(c4c(c12)OC(C)(C)C=C4)O[C@H](C)[C@H](C)C3=O` (racemic), the EC50 is 2.8 µM in the data set on CEM-SS [3] (Homo sapiens, CEM-SS) and > 100 µM in data set [4]. Further, the half-inhibitory concentration (IC50) in the data set with CEM-SS [2] came out at 12 µM. The molecule further had a TI in data set [5] of 4.3 Ratio.
For `CCCc1cc(=O)oc2c3c(c4c(c12)OC(C)(C)C=C4)OC[C@H](C)[C@H]3O` (racemic), in the data set with CEM-SS [1], the EC50 entry is given as “Not Active”. Also, half-maximal inhibition in the data set with CEM-SS [2] (IC50) was put at 22 µM.
With `CCCc1cc(=O)oc2c3c(c4c(c12)OC(C)(C)C=C4)OC[C@H](C)C31OCOCO1` (racemic), the concentration giving a half-maximal response (EC50) result in the data set with CEM-SS [1] is reported as “Not Active”. The molecule further registered an IC50 in the data set on CEM-SS [2] of 6.3 µM.
Taken in the same sequence, the figures for `CCCc1cc(=O)oc2c3c(c4c(c12)OC(C)(C)C=C4)O[C@H](C(C)C)[C@@H](C)[C@@H]3O` (racemic) were “Not Active” and 6.5 µM.
As to `CCCc1cc(=O)oc2c3c(c4c(c12)OC(C)(C)C=C4)O[C@H](CC)[C@@H](C)[C@H]3O` (racemic), the EC50 turned out to be 1.7 µM in the data set with CEM-SS [3] (Homo sapiens, CEM-SS) and 2 µM in data set [4]. Also, in the data set with CEM-SS [2], the IC50 came out at 14 µM. In data set [5], this molecule gave a TI of 8.2 Ratio.
As to `CCCc1cc(=O)oc2c3c(c4c(c12)OC(C)(C)C=C4)O[C@H](C)[C@@H](C)[C@@H]3O` (racemic) [CALANOLIDE A], the results for the EC50 (with CEM-SS [3] (cem-ss); in data set [4]) were 0.49 µM and 0.97 µM, respectively. The molecule further showed a TI in data set [5] of 47 Ratio.
Regarding `CCCc1cc(=O)oc2c3c(c4c(c12)OC(C)(C)C=C4)O[C@H](C(C)C)[C@@H](C)[C@H]3O` (racemic), in the data set on CEM-SS [1], the EC50 result is “Not Active”. Half-maximal inhibition in the data set on CEM-SS [2] (IC50) was put at 6.5 µM.
Consider `CCCc1cc(=O)oc2c3c(c4c(c12)OC(C)(C)C=C4)OC[C@H](C)C3=O` (racemic), for which the EC50 result in the data set on CEM-SS [1] is listed as “Not Active”.
Take `CCCc1cc(=O)oc2c3c(c4c(c12)OC(C)(C)C=C4)OC(C)(C)[C@H](C)[C@H]3O` (racemic): the EC50 came out at 5.7 µM in the data set with CEM-SS [3] (Homo sapiens, CEM-SS) and 5 µM in data set [4]. The molecule also came in with an IC50 in the data set on CEM-SS [2] of 21 µM. In data set [5], the TI came out at 3.7 Ratio.
For the molecule `CCCc1cc(=O)oc2c(C(=O)[C@H](C)[C@H](C)O)c(O)c3c(c12)OC(C)(C)C=C3` (racemic), the EC50 with CEM-SS [3] (Homo sapiens, CEM-SS) is 6.2 µM. Inhibition in the data set with CEM-SS [2] was half-maximal at 24 µM (IC50). The molecule further gave a TI in data set [5] of 3.9 Ratio.
As to `CCCc1cc(=O)oc2c3c(c4c(c12)OC(C)(C)C=C4)O[C@H](C)[C@@H](C)[C@@H]3O` [CALANOLIDE A], the EC50 came to 0.27 µM with CEM-SS [3] (Homo sapiens, CEM-SS) and 0.32 µM in data set [4]. Further, half-maximal inhibition in the data set with CEM-SS [2] (IC50) was put at 23 µM. The same molecule displayed a TI in data set [5] of 85 Ratio.
For `CCCc1cc(=O)oc2c(C(=O)[C@@H](C)[C@H](C)O)c(O)c3c(c12)OC(C)(C)C=C3` (racemic), in the data set with CEM-SS [3] (Homo sapiens, CEM-SS), the EC50 is 2.3 µM. Besides, in the data set on CEM-SS [2], the IC50 came out at 22 µM. Also, the TI in data set [5] is 9.6 Ratio.
Consider `CCCc1cc(=O)oc2c3c(c4c(c12)OC(C)(C)C=C4)O[C@H](CC)[C@H](C)[C@@H]3O` (racemic), for which the 50% effective concentration (EC50) result with CEM-SS [1] is “Not Active”. Inhibition with CEM-SS [2] was half-maximal at 12 µM (IC50).
Taken in the same sequence, the figures for `CCCc1cc(=O)oc2c3c(c4c(c12)OC(C)(C)C=C4)O[C@H](C)C(C)(C)[C@@H]3O` were “Not Active” and 20 µM.
On to `CCCc1cc(=O)oc2c3c(c4c(c12)OC(C)(C)C=C4)OC(C)(C)[C@H](C)[C@@H]3O` (racemic), for which the EC50 in the data set with CEM-SS [3] (Homo sapiens, CEM-SS) is > 100 µM. In the data set on CEM-SS [2], this molecule gave an IC50 of 21 µM.
Take `CCCc1cc(=O)oc2c3c(c4c(c12)OC(C)(C)C=C4)O[C@H](CC)[C@H](C)[C@H]3O` (racemic): the EC50 result in the data set on CEM-SS [1] is reported as “Not Active”. Besides, the IC50 in the data set with CEM-SS [2] amounted to 21 µM.
On to `CCCc1cc(=O)oc2c3c(c4c(c12)OC(C)(C)C=C4)O[C@H](CC)[C@@H](C)[C@@H]3O` (racemic), for which the EC50 with CEM-SS [3] (Homo sapiens, CEM-SS) came to 2 µM; in data set [4] it was 3.2 µM. Besides, the IC50 in the data set on CEM-SS [2] is 18 µM. The TI in data set [5] is 9 Ratio.
As for `CCCc1cc(=O)oc2c3c(c4c(c12)OC(C)(C)C=C4)OC(C)(C)CC3O` (racemic), the EC50 result in the data set on CEM-SS [1] was “Not Active”. In the data set on CEM-SS [2], this molecule gave an IC50 of 11 µM.
As for `CCCc1cc(=O)oc2c3c(c4c(c12)OC(C)(C)C=C4)O[C@H](C)C(C)(C)C3=O`, the EC50 in the data set on CEM-SS [3] (Homo sapiens, CEM-SS) is > 100 µM. The IC50 in the data set with CEM-SS [2] turned out to be 19 µM.
In the case of `CCCc1cc(=O)oc2c3c(c4c(c12)OC(C)(C)C=C4)O[C@H](CC)[C@@H](C)C3=O` (racemic), in the data set with CEM-SS [3] (Homo sapiens, CEM-SS), the EC50 was > 100 µM. In the data set with CEM-SS [2], the IC50 came to 18 µM.
Regarding `CCCc1cc(=O)oc2c(C(=O)C(C)(C)C(C)O)c(O)c3c(c12)OC(C)(C)C=C3` (racemic), in the data set with CEM-SS [1], the EC50 result is “Not Active”. This molecule also showed an IC50 in the data set with CEM-SS [2] of 37 µM.
Taken in the same sequence, the figures for `CCCc1cc(=O)oc2c3c(c4c(c12)OC(C)(C)C=C4)O[C@H](C)[C@H](C)[C@@H]3O` (racemic) [CALANOLIDE C] were “Not Active” and 18 µM.
For `CCCc1cc(=O)oc2c(C(=O)CC)c(OCC)c3c(c12)OC(C)(C)C=C3`, in that order: “Not Active” and 6.6 µM.
Taken in the same sequence, the figures for `CCCc1cc(=O)oc2c3c(c4c(c12)OC(C)(C)C=C4)OC(C)(C)[C@H](C)C3=O` (racemic) were “Not Active” and 2.4 µM.
As to `CCCc1cc(=O)oc2c3c(c4c(c12)OC(C)(C)C=C4)O[C@H](C(C)C)[C@@H](C)C3=O` (racemic), the EC50 result in the data set with CEM-SS [1] is on record as “Not Active”. For the same molecule, half-maximal inhibition in the data set with CEM-SS [2] (IC50) required 21 µM.
Turning to `CCCc1cc(=O)oc2c(C(=O)C(C)C(C)(C)O)c(O)c3c(c12)OC(C)(C)C=C3` (racemic), the concentration for a half-maximal effect (EC50) entry with CEM-SS [1] is reported as “Not Active”.
`CCCc1cc(=O)oc2c(C(O)CC)c(OCC)c3c(c12)OC(C)(C)C=C3` (racemic): in the data set on CEM-SS [1], the EC50 result is recorded as “Not Active”. Besides, the IC50 in the data set with CEM-SS [2] turned out to be 16 µM.
Regarding `CCCc1cc(=O)oc2c3c(c4c(c12)OC(C)(C)C=C4)O[C@H](C)[C@H](C)[C@H]3O` (racemic), in the data set on CEM-SS [3] (Homo sapiens, CEM-SS), the EC50 was > 100 µM. In addition, in the data set on CEM-SS [2], the IC50 is 20 µM.
As to `CCCc1cc(=O)oc2c3c(c4c(c12)OC(C)(C)C=C4)O[C@H](C)C(C)(C)[C@H]3O` (racemic), the EC50 in the data set with CEM-SS [3] (Homo sapiens, CEM-SS) is 2.4 µM; in data set [4], 32 µM. Besides, in the data set with CEM-SS [2], the IC50 worked out at 15 µM. Moreover, the TI in data set [5] was determined as 6.2 Ratio.
Taken in the same sequence, the figures for `CCCc1cc(=O)oc2c3c(c4c(c12)OC(C)(C)C=C4)OC[C@H](C)[C@@H]3O` (racemic) were 7.2 µM, 50 µM, 22 µM and 3.1 Ratio.

The record behind these values is ChEMBL document CHEMBL1130339, “Structural analogues of the calanolide anti-HIV agents. Modification of the trans-10,11-dimethyldihydropyran-12-ol ring (ring C)” (J Med Chem, 1997).
